For 21 molecules, Activity, EC50 and Ratio EC50 results are on record in ChEMBL document CHEMBL1154014, “Discovery of a novel class of 2-mercaptohexanoic acid derivatives as highly active PPARalpha agonists” (Bioorg Med Chem Lett, 2009).

Activity calls are given as the source filed them. The rule behind the calls is not given here.

Assay [1] addresses T1, Peroxisome proliferator-activated receptor delta (Homo sapiens) (UniProt Q03181).
T1 sequence (whole entry): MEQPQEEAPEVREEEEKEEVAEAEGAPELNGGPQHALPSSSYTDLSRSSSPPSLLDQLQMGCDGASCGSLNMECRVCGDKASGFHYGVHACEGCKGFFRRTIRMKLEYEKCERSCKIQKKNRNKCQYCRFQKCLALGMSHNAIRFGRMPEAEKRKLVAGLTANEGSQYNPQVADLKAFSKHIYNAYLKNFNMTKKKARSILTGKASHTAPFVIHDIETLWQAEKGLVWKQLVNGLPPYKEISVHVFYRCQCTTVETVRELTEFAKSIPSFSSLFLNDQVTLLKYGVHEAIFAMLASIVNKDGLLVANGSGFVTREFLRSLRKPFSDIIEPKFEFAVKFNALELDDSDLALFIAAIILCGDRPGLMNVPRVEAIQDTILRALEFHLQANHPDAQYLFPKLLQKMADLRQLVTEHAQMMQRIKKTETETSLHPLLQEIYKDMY
The experiment in a line: Agonist activity at human PPARbeta expressed in african green monkey COS7 cells at 10 uM by Gal4 transactivation assay. Type of assay: functional, cell-based. As to conditions: COS-7.

Assay [2] addresses T2, Peroxisome proliferator-activated receptor gamma (Homo sapiens, UniProt P37231).
T2 sequence (P37231 whole entry): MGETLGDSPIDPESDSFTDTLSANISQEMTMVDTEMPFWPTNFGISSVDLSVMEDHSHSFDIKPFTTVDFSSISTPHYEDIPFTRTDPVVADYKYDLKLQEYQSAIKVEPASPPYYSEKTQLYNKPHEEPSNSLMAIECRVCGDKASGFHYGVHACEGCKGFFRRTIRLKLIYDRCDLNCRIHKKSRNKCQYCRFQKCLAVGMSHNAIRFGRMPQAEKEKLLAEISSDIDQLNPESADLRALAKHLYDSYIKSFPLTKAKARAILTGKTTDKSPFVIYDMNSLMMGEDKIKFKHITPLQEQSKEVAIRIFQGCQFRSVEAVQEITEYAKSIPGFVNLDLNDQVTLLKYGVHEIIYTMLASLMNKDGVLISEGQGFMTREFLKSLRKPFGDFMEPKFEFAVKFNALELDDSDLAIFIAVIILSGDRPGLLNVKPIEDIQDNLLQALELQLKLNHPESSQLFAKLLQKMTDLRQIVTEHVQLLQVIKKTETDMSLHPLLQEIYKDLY
As to the kind of experiment: Agonist activity at human PPARgamma expressed in african green monkey COS7 cells by Gal4 transactivation assay. The assay is classed as functional, cell-based, COS-7. A digest of the protocol: (§1)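 COS7 cells were grown in DMEM with FCS, sodium pyruvate and penicillin/streptomycin at 37 °C, 5% CO2, and seeded at 30,000 cells/well the day before transfection. They were lipofected with pFR-Luc, pRL-SV40 and the Gal4-hPPAR-LBD plasmid of each subtype. After 5 h, cells received serum-free DMEM with 0.1% DMSO plus compound, incubated overnight, then Dual-Glo luciferase read-out. Triplicate wells, ≥3 independent experiments; EC50 from mean values.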

Assay [3] deals with T3, Peroxisome proliferator-activated receptor alpha (Homo sapiens) (UniProt Q07869).
T3 sequence (whole entry): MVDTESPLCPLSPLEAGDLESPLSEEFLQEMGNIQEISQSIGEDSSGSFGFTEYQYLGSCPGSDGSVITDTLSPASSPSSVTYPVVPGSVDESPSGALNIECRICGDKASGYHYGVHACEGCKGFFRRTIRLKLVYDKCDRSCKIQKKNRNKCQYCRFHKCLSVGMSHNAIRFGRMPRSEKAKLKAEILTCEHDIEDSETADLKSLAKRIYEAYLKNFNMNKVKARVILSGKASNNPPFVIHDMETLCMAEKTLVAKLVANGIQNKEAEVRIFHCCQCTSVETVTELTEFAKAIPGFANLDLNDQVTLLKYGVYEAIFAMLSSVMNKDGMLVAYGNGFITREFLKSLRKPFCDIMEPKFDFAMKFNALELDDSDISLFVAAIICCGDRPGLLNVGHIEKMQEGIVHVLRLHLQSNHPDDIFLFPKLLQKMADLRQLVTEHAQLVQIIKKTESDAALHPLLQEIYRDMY
The experiment in a line: Agonist activity at human PPARalpha expressed in african green monkey COS7 cells at 1 uM by Gal4 transactivation assay relative to GW-7647. Type of assay: functional, cell-based. The following applies: COS-7.

In assay [4] the target is T4, Peroxisome proliferator-activated receptor alpha (Homo sapiens, UniProt Q07869).
T4 sequence (Q07869 whole entry): T3 sequence (whole entry)
As to the kind of experiment: Agonist activity at human PPARalpha expressed in african green monkey COS7 cells by Gal4 transactivation assay. Type of assay: functional, cell-based, COS-7. A digest of the protocol:
as §1

In assay [5] the target is T5, Peroxisome proliferator-activated receptor gamma (Homo sapiens) (UniProt P37231).
T5 sequence (whole entry): T2 sequence (P37231 whole entry)
As to the kind of experiment: Agonist activity at human PPARgamma expressed in african green monkey COS7 cells at 1 uM by Gal4 transactivation assay relative to pioglitazone. The following applies: COS-7. The assay is classed as functional, cell-based.

Another assay concerns COS-7. The experiment in a line: Selectivity ratio of EC50 for human PPARgamma to EC50 for human PPARalpha expressed in african green monkey COS7 cells. Type of assay: cell-based.
Assay [6] concerns the target T5, Peroxisome proliferator-activated receptor gamma (Homo sapiens). The experiment in a line: Agonist activity at human PPARgamma expressed in african green monkey COS7 cells at 10 uM by Gal4 transactivation assay. Type of assay: functional, cell-based. The following applies: COS-7.
In assay [7] the target is T3, Peroxisome proliferator-activated receptor alpha (Homo sapiens). The experiment in a line: Agonist activity at human PPARalpha expressed in african green monkey COS7 cells at 10 uM by Gal4 transactivation assay. Type of assay: functional, cell-based. As to conditions: COS-7.
For assay [8], the target named is T1, Peroxisome proliferator-activated receptor delta (Homo sapiens). As to the kind of experiment: Agonist activity at human PPARbeta expressed in african green monkey COS7 cells at 10 uM by Gal4 transactivation assay relative to L165041. Type of assay: functional, cell-based. The following applies: COS-7.
Assay [9] addresses T6, Peroxisome proliferator-activated receptor delta (Homo sapiens, UniProt Q03181).
T6 sequence (Q03181 whole entry): T1 sequence (whole entry)
As to the kind of experiment: Agonist activity at human PPARbeta expressed in african green monkey COS7 cells by Gal4 transactivation assay. Type of assay: functional, cell-based, COS-7. Summed up: as §1

Assay [10] addresses T1, Peroxisome proliferator-activated receptor delta (Homo sapiens). The experiment in a line: Agonist activity at human PPARbeta expressed in african green monkey COS7 cells at 1 uM by Gal4 transactivation assay relative to L165041. The assay is classed as functional, cell-based. The following applies: COS-7.

Turning to `CCCCC(Sc1ccc(OCCCOc2cccc3c2CCCC3)cc1)C(=O)O` (centres undefined), the outcome in assay [1] was inactive. The EC50 (in general, the concentration needed to bring the measured effect to its halfway point) in assay [2] turned out to be 8.1 µM; in [4], 0.19 µM. In addition, the figures for the Activity in [3] and in assay [5] were 101% and 107%, respectively.
As for `CCCCC(Sc1ccc(OCCCOc2ccc(-c3ccccc3)cc2)cc1)C(=O)O` (centres undefined), the Ratio EC50 in the assay with COS-7 was found to be 5. The result in assay [1] was inactive. Further, the figures for the EC50 in assay [2] and in assay [4] were 0.54 µM and 0.11 µM, respectively. The Activity in [3] stood at 125%; in assay [5] it was 108%.
As to `CCCC/C(=C\c1ccc(OCCCOc2cccc(C)c2C)cc1)C(=O)O`, the result in assay [1], in [6] and in assay [7] was inactive.
For the molecule `CCCCC(Sc1ccc(OCCCOc2ccccc2C(C)C)cc1)C(=O)O` (centres undefined), the result in assay [1] was inactive. Also, the figures for the EC50 in assay [2] and in assay [4] were 4.1 µM and 2 µM, respectively. The Activity came to 89% in assay [3] and 92% in assay [5].
In the same order, the values of `CCCCC(Sc1ccc(OCCCOc2cccc(OC)c2)cc1)C(=O)O` (centres undefined) are “inactive”, 1.2 µM, 0.049 µM, 85% and 85%.
With `CCCCC(Sc1ccc(OCCCOc2ccc(C)cc2)cc1)C(=O)O` (centres undefined), the results for the Activity in assay [8], in assay [3] and in assay [5] were 31%, 91% and 87%, respectively. For the same molecule, the EC50 in [2] amounted to 0.93 µM; in assay [4], 0.085 µM.
For `CCCCC(Sc1ccc(OCCCOc2cccc(C)c2)cc1)C(=O)O` (centres undefined), the outcome in [1] was inactive. Besides, the values for the EC50 in assay [2] and in [4] were 3 µM and 0.09 µM, respectively. Further, the Activity in assay [3] was 80%; in [5], 96%.
Taken in the same sequence, the figures for `CCCCC(Sc1ccc(OCCCOc2cccc(C(C)C)c2)cc1)C(=O)O` (centres undefined) were “inactive”, 5.3 µM, 0.15 µM, 98% and 91%.
As to `Cc1cccc(OCCCOc2ccc(CCC(=O)O)cc2)c1C`, the EC50 in assay [9] amounted to 11.2 µM; in [2], 15.7 µM; in [4], 13.8 µM. Also, the Activity was determined as 72% in [10], 63% in assay [3] and 54% in assay [5].
In the case of `Cc1cccc(OCCCOc2ccc(SCC(=O)O)cc2)c1C`, the EC50 in [9] is 1.4 µM; in assay [2] it was 3.8 µM; in assay [4], 0.6 µM. Also, the Activity in [10] is 52%; in [3], 81%; in [5], 77%.
For `CCCCC(Sc1ccc(OCCCOc2ccccc2)cc1)C(=O)O` (centres undefined), the Ratio EC50 in the assay on COS-7 came out at 9. Further, in assay [1], the outcome was inactive. For the same molecule, the EC50 in assay [2] is 2.6 µM; in [4] it was 0.29 µM. Further, the Activity turned out to be 76% in assay [3] and 83% in assay [5].
Turning to `CCCCC(Sc1ccc(OCCCOc2ccc(Cl)c(C(F)(F)F)c2)cc1)C(=O)O` (centres undefined), the result in assay [1] was inactive. For the same molecule, the EC50 in [2] came out at 7.8 µM; in assay [4], 0.39 µM. The results for the Activity in [3] and in [5] were 65% and 96%, respectively.
With `CCCC[C@H](Sc1ccc(OCCCOc2cccc(C)c2C)cc1)C(=O)O`, the outcome in assay [1] was inactive. Besides, the EC50 worked out at 9.9 µM in [2] and 1.7 µM in assay [4]. In addition, the Activity was 94% in assay [3] and 77% in assay [5].
Taken in the same sequence, the figures for `CCCCC(Sc1ccc(OCCCOc2cccc(C(F)(F)F)c2)cc1)C(=O)O` (centres undefined) were “inactive”, 4.6 µM, 0.025 µM, 75% and 68%.
Taken in the same sequence, the figures for `CCCCC(Sc1ccc(OCCCOc2ccccc2OC)cc1)C(=O)O` (centres undefined) were “inactive”, 1.6 µM, 0.55 µM, 92% and 85%.
Taken in the same sequence, the figures for `CCCC[C@@H](Sc1ccc(OCCCOc2cccc(C)c2C)cc1)C(=O)O` were “inactive”, 3.9 µM, 0.011 µM, 115% and 125%.
Consider `CCCCC(Sc1ccc(OCCCOc2cccc(C)c2C)cc1)C(=O)O` (centres undefined), for which the Ratio EC50 with COS-7 amounted to 54. Besides, the outcome in [1] was inactive. Further, the figures for the EC50 in [2] and in assay [4] were 3 µM and 0.056 µM, respectively. The Activity in assay [3] is 113%; in [5], 82%.
Regarding `CCCCC(Cc1ccc(OCCCOc2cccc(C)c2C)cc1)C(=O)O` (centres undefined), in assay [1], the result was inactive. In addition, the EC50 in assay [2] worked out at 4.2 µM; in assay [4], 1.5 µM. Further, the Activity stood at 73% in [3] and 120% in assay [5].
As to `CCCCC(Sc1ccc(OCCCOc2ccc3ncccc3c2)cc1)C(=O)O` (centres undefined), in the assay with COS-7, the Ratio EC50 is 6. Further, in assay [1], the result was inactive. Moreover, the EC50 in assay [2] was 1.3 µM; in assay [4], 0.22 µM. Moreover, the Activity in [3] amounted to 95%; in assay [5] it was 49%.
For the molecule `CCCCC(Sc1ccc(OCCCOc2ccc(C)c(C)c2)cc1)C(=O)O` (centres undefined), the result in assay [1] was inactive. The EC50 in assay [2] turned out to be 3.5 µM; in [4], 0.021 µM. The Activity in assay [3] stood at 72%; in assay [5], 61%.
Taken in the same sequence, the figures for `CCCCC(Sc1ccc(OCCCOc2ccccc2C)cc1)C(=O)O` (centres undefined) were “inactive”, 2.3 µM, 0.25 µM, 64% and 114%.
